From ChEMBL document CHEMBL4177753, “Structural Modification of Natural Product Ganomycin I Leading to Discovery of a α-Glucosidase and HMG-CoA Reductase Dual Inhibitor Improving Obesity and Metabolic Dysfunction in Vivo” (J Med Chem, 2018)
Activity calls are given as the source filed them. The calls are words filed in the database; no cut-off is given here.

Legend:
Mus musculus [1] = test: Hypolipidemic activity in antibiotic-treated ob/ob mouse assessed as decrease in hepatic LDL-C levels at 3 mg/kg administered daily via oral gavage for 3 weeks; format: functional, organism-based
Outline: (§1)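 Male ob/ob mice pretreated three weeks with ampicillin (1 g/L), vancomycin, neomycin, gentamycin and erythromycin. Groups of n = 8 given 3.0 mg/kg/day orally in soybean vehicle versus vehicle. Plasma and hepatic lipids, fasting glucose, OGTT (glucose 2 g/kg after overnight fast) and HbA1c measured.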

Gammaproteobacteria = test: Decrease in Gammaproteobacteria levels in cecum of ob/ob mouse at 1 to 3 mg/kg administered daily via oral gavage for 31 days by 16S rRNA gene high-throughput sequencing method; format: functional, organism-based
Outline: (§2)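 Male ob/ob mice dosed daily by gavage at 1.0 or 3.0 mg/kg, compared with vehicle group. DNA extracted from about 150 mg caecum contents. 16S rRNA V3–V4 region amplified and sequenced on Illumina HiSeq PE250. Community compared by NMDS/MRPP; discriminant taxa identified by LEfSe.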

Neisseria = test: Decrease in Neisseri levels in cecum of ob/ob mouse at 3 mg/kg administered daily via oral gavage for 31 days by 16S rRNA gene high-throughput sequencing method; format: functional, organism-based; outline: as §2
Mus musculus [2] = test: Hypoglycemic activity in C57BL/6J DIO mouse assessed as decrease in blood glucose AUC at 0.3 to 3 mg/kg administered daily via oral gavage for 25 days by OGTT; format: functional, organism-based
Outline: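 Male ob/ob or high-fat-diet C57BL/6J mice dosed daily by gavage at 0.3–3.0 mg/kg. OGTT: glucose 2 g/kg orally after overnight fast. ITT: insulin 0.6 U/kg i.p. after 4 h fast. Glucometer readings at 0, 40, 80 and 120 min; AUC computed from the curves.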

Mus musculus [3] = test: Hypoglycemic activity in antibiotic-treated ob/ob mouse assessed as decrease in blood glucose AUC at 3 mg/kg administered daily via oral gavage for 3 weeks by OGTT; format: functional, organism-based; outline: as §1
[4] = Inhibition of rat small intestinal mucosal alpha-glucosidase using p-nitrophenyl-alpha-D-glucopyranoside as substrate after 40 mins by colorimetric method
Outline: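 Rat small intestinal mucosal α-glucosidase; several compound concentrations, each run three times in parallel; phosphate-buffer control replaces compound, blank replaces enzyme. Absorbance at 405 nm; % inhibition = blank-corrected OD of test versus control; IC50 derived from the concentration gradient.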

Mus musculus [5] = test: Hypoglycemic activity in ob/ob mouse assessed as decrease in free diet blood glucose levels administered daily via oral gavage for 28 days; format: functional, organism-based
Outline: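 Male ob/ob mice, n = 10 per group, daily gavage at 0.3, 1.0 or 3.0 mg/kg in soybean vehicle. Fasting and free-diet blood glucose and HbA1c measured.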

Mus musculus [6] = test: In vivo inhibition of alpha-glucosidase activity in ob/ob mouse assessed as reduction of blood glucose AUC at 0.3 to 3 mg/kg administered daily via oral gavage for 32 days by OMTT; format: functional, organism-based
Outline: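 Male ob/ob mice given 0.3–3.0 mg/kg daily by gavage; after overnight fast, sucrose (OSTT) or maltose (OMTT) 4.0 g/kg given orally; blood glucose by glucose meter at 0, 40, 80 and 120 min; AUC calculated from the time course.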

Mus musculus [7] = test: Hypolipidemic activity in ob/ob mouse assessed as decrease in hepatocyte ballooning at 3 mg/kg administered daily via oral gavage for 31 days by oil red O staining-based microscopic method; format: functional, organism-based
Outline: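 Male ob/ob mice dosed by gavage (soybean vehicle); liver and abdominal white adipose tissue fixed in 10% formaldehyde-PBS pH 7.4, paraffin-embedded, sectioned, stained with H&E, Oil Red O or sirius red, and examined by light microscopy.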

[8] = Chemical stability of the compound at 0.4 mg/ml at room temperature after 3 weeks by HPLC method; format: physicochemical; details: 504 h
Mus musculus [9] = test: Hypoglycemic activity in C57BL/6J DIO mouse assessed as increase in insulin sensitive index at 0.3 to 3 mg/kg administered daily via oral gavage for 5 weeks; format: functional, organism-based
Outline: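 Male high-fat-diet C57BL/6J mice, daily gavage at 0.3–3.0 mg/kg for 5 weeks. ISI calculated as […].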

Mus musculus [10] = test: Hypolipidemic activity in ob/ob mouse assessed as decrease in serum ALT levels at 0.3 to 3 mg/kg administered daily via oral gavage for 31 days; format: functional, organism-based
Mus musculus [11] = test: Hypolipidemic activity in ob/ob mouse assessed as decrease in plasma free fatty acid levels administered daily via oral gavage for 31 days; format: functional, organism-based
Mus musculus [12] = test: Hypolipidemic activity in C57BL/6J DIO mouse assessed as decrease in plasma triglyceride levels at 0.3 to 3 mg/kg administered daily via oral gavage for 5 weeks; format: functional, organism-based
Outline: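 High-fat-diet male C57BL/6J mice, n = 8 per group, daily gavage at 0.3–3.0 mg/kg in soybean vehicle for 5 weeks. Serum total cholesterol, triglycerides and free fatty acids measured.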

Mus musculus [13] = test: Toxicity in C57BL/6J mouse assessed as effect on free diet blood glucose levels at 30 mg/kg administered daily via oral gavage for 3 months; format: organism-based; details: in vivo
Outline: (§3)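 Long-term safety study in C57BL/6J mice, 20 male and 20 female, sorted by gender, blood glucose and body weight into four groups (n = 10 each). Treated groups of each sex got 30.0 mg/kg daily by oral gavage in soybean vehicle. Vehicle groups got an equal volume of soybean. Dosing ran three months, with behavior, survival, body weight, blood glucose, liver function and organ coefficients recorded.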

Mus musculus [14] = test: Hypolipidemic activity in antibiotic-treated ob/ob mouse assessed as decrease in hepatic total cholesterol levels at 3 mg/kg administered daily via oral gavage for 3 weeks; format: functional, organism-based; outline: as §1
Lachnospiraceae = test: Increase in Lachnospiraceae levels in cecum of ob/ob mouse at 1 to 3 mg/kg administered daily via oral gavage for 31 days by 16S rRNA gene high-throughput sequencing method; format: functional, organism-based
Outline: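 Caecum contents (about 150 mg) from ob/ob mice given 1.0 or 3.0 mg/kg by gavage; DNA extracted, 16S rRNA gene V3-V4 region amplified and sequenced on Illumina HiSeq PE250; community compared with vehicle group by NMDS/MRPP and LEfSe.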

Mus musculus [15] = test: Antiobesity activity in antibiotic-treated ob/ob mouse assessed as reduction in cumulative food intake at 3 mg/kg administered daily via oral gavage for 18 days; format: functional, organism-based
Outline: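 Male ob/ob mice given drinking water with ampicillin (1 g/L), vancomycin and other antibiotics for three weeks. Groups of n = 8 were dosed at 3.0 mg/kg/day by mouth in soybean vehicle, alongside non-antibiotic ob/ob groups. Weight gain and food intake recorded.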

Mus musculus [16] = test: Reduction of plasma TNF-alpha levels in ob/ob mouse at 3 mg/kg administered daily via oral gavage for 31 days by ELISA relative to vehicle-treated control; format: functional, organism-based
Outline: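 Male ob/ob mice treated daily by gavage (soybean vehicle); plasma LPS and TNF-α quantified by ELISA kits. For antibiotic groups, ob/ob mice first received an oral antibiotic cocktail (ampicillin 1 g/L, vancomycin, neomycin, gentamycin, erythromycin) for three weeks, then 3.0 mg/kg/day; n = 8 per group.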

Mus musculus [17] = test: Hypoglycemic activity in antibiotic-treated ob/ob mouse assessed as decrease in fasting blood glucose levels at 3 mg/kg administered daily via oral gavage for 3 weeks; format: functional, organism-based; outline: as §1
Mus musculus [18] = test: Toxicity in C57BL/6J mouse assessed as effect on plasma ALT levels at 30 mg/kg administered daily via oral gavage for 3 months; format: organism-based; details: in vivo; outline: as §3

## CC(C)=CCC/C(C)=C/CCC1=C[C@H](c2ccc(C(C)(C)C)cc2)OC1=O
Mus musculus [1]
  Activity: inactive
Gammaproteobacteria
  Activity: Active
Neisseria
  Activity: Active
Mus musculus [2]
  Activity: Active
Mus musculus [3]
  Activity: inactive
[4]
  IC50: 60 nM
Mus musculus [5]
  Activity: Dose-dependent effect
Mus musculus [6]
  inhibition: Active
Mus musculus [7]
  Activity: Active
[8]
  Stability: Stable
Mus musculus [9]
  Activity: Active
Mus musculus [10]
  Activity: Active
Mus musculus [11]
  Activity: Dose-dependent effect
Mus musculus [12]
  Activity: Active
Mus musculus [13]
  Activity: Non-Toxic
Mus musculus [14]
  Activity: inactive
Lachnospiraceae
  Activity: Active
Mus musculus [15]
  Activity: inactive
Mus musculus [16]
  Activity: Active
Mus musculus [17]
  Activity: inactive
Mus musculus [18]
  Activity: Non-Toxic
